Source: ChEMBL document CHEMBL1649165, “Activity profile in vitro of micafungin against Spanish clinical isolates of common and emerging species of yeasts and molds” (2009)
In brackets after ≈: the same amount, converted by molar mass.

Legend:
Format in all cases: functional
[1] = system: Meyerozyma guilliermondii; test: Antimicrobial activity against Candida guilliermondii by broth microdilution method
Outline: (§1)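 Clinical isolates from human patients, tested by broth microdilution using the AFST-EUCAST reference procedure for fermentative yeasts. The MIC was read per that reference method.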

Diutina rugosa = test: Antimicrobial activity against Candida rugosa by broth microdilution method; outline: as §1
Torulaspora delbrueckii = test: Antimicrobial activity against Candida coliculosa by broth microdilution method; outline: as §1
Pichia norvegensis = test: Antimicrobial activity against Candida norvegensis by broth microdilution method; outline: as §1
Candida metapsilosis = test: Antimicrobial activity against Candida metapsilosis by broth microdilution method; conditions: Lodderomyces metapsilosis; outline: as §1
[Candida] zeylanoides = Antimicrobial activity against Candida zeylanoides by broth microdilution method; conditions: Dujonia zeylanoides; outline: as §1
Saccharomyces cerevisiae = test: Antimicrobial activity against Saccharomyces cerevisiae by broth microdilution method
Geotrichum candidum = test: Antimicrobial activity against Galactomyces geotrichum by broth microdilution method
[2] = system: Cryptococcus deneoformans; test: Antimicrobial activity against Cryptococcus neoformans var. neoformans by broth microdilution method
Outline: (§2)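 Clinical isolates of nonfermentative yeasts, tested by broth microdilution following EUCAST recommendations. The only change from that method was a minor modification to improve growth.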

Rhodotorula mucilaginosa = test: Antimicrobial activity against Rhodotorula mucilaginosa by broth microdilution method
Outline: (§3)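 Nonfermentative yeast clinical isolates (Rhodotorula, Trichosporon) tested by broth microdilution. The EUCAST yeast recommendations were followed strictly, with one minor modification to improve growth. MIC was read as the endpoint.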

Trichosporon inkin = test: Antimicrobial activity against Trichosporon inkin by broth microdilution method; outline: as §3
Trichosporon ovoides = test: Antimicrobial activity against Trichosporon ovoides by broth microdilution method; outline: as §3
Trichosporon dermatis = test: Antimicrobial activity against Trichosporon dermatis by broth microdilution method; conditions: Cutaneotrichosporon dermatis; outline: as §3
Trichosporon jirovecii = test: Antimicrobial activity against Trichosporon jirovecii by broth microdilution method; conditions: Cutaneotrichosporon jirovecii; outline: as §3
Ustilago = test: Antimicrobial activity against Ustilago spp by broth microdilution method
Papiliotrema laurentii = test: Antimicrobial activity against Cryptococcus laurentii by broth microdilution method; outline: as §2
Trichosporon domesticum = test: Antimicrobial activity against Trichosporon mycotoxinivorans by broth microdilution method; conditions: Apiotrichum domesticum
Outline: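 Spanish human clinical isolates were tested as nonfermentative yeasts by broth microdilution. The method strictly followed the EUCAST recommendations, with a minor modification to improve growth, and the read-out was the MIC.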

Trichosporon = test: Antimicrobial activity against Trichosporon spp. by broth microdilution method; outline: as §3
Aspergillus fumigatus = test: Antimicrobial activity against Aspergillus fumigatus by broth microdilution method
Outline: (§4)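 Clinical mould isolates, tested by broth microdilution using the AFST-EUCAST reference method for filamentous fungi. For echinocandins, the endpoint was the minimum effective concentration: the lowest drug concentration giving aberrant hyphal growth, read with an inverted microscope.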

Aspergillus niger = test: Antimicrobial activity against Aspergillus niger by broth microdilution method; outline: as §4
Aspergillus nidulans = test: Antimicrobial activity against Aspergillus nidulans by broth microdilution method; outline: as §4
Aspergillus sydowii = test: Antimicrobial activity against Aspergillus sydowii by broth microdilution method; outline: as §4
Aspergillus versicolor = test: Antimicrobial activity against Aspergillus versicolor by broth microdilution method; outline: as §4
Aspergillus ochraceus = test: Antimicrobial activity against Aspergillus ochraceus by broth microdilution method; outline: as §4
Aspergillus ustus = test: Antimicrobial activity against Aspergillus ustus by broth microdilution method; outline: as §4
Aspergillus sclerotiorum = test: Antimicrobial activity against Aspergillus sclerotiorum by broth microdilution method; outline: as §4
Aspergillus glaucus = test: Antimicrobial activity against Aspergillus glaucus by broth microdilution method; outline: as §4
Penicillium = test: Antimicrobial activity against Penicillium spp. by broth microdilution method
Outline: (§5)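 Filamentous fungus clinical isolates tested by the AFST-EUCAST reference broth microdilution method for moulds. For echinocandins, the endpoint was the minimum effective concentration: the lowest drug concentration giving aberrant hyphal growth, read with an inverted microscope.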

Fusarium oxysporum = test: Antimicrobial activity against Fusarium oxysporum by broth microdilution method; outline: as §4
Fusarium verticillioides = test: Antimicrobial activity against Fusarium verticillioides by broth microdilution method; outline: as §5
Paecilomyces lilacinus = test: Antimicrobial activity against Paecilomyces lilacinus by broth microdilution method; conditions: Purpureocillium lilacinum; outline: as §5
Acremonium sp. = test: Antimicrobial activity against Acremonium sp.by broth microdilution method; outline: as §4
[3] = system: Scopulariopsis brevicaulis; test: Antimicrobial activity against Scopulariopsis brevicaulis by broth microdilution method; outline: as §5
Trichoderma = test: Antimicrobial activity against Trichoderma spp. by broth microdilution method; outline: as §5
Phialemonium curvatum = test: Antimicrobial activity against Phialemonium curvatum by broth microdilution method; conditions: Thyridium curvatum; outline: as §5
Fusarium reticulatum = test: Antimicrobial activity against Fusarium reticulatum by broth microdilution method; outline: as §5
Alternaria alternata = test: Antimicrobial activity against Alternaria alternata by broth microdilution method; outline: as §4
Lewia infectoria = test: Antimicrobial activity against Alternaria infectoria by broth microdilution method; outline: as §4
Exophiala dermatitidis = test: Antimicrobial activity against Exophiala dermatitidis by broth microdilution method
Scytalidium hyalinum = test: Antimicrobial activity against Scytalidium hyalinum by broth microdilution method; conditions: Neoscytalidium hyalinum; outline: as §5
[4] = Antimicrobial activity against Rhizopus microsporus by broth microdilution method; outline: as §5
Rhizomucor = test: Antimicrobial activity against Rhizomucor spp.by broth microdilution method; outline: as §5
Saksenaea vasiformis = test: Antimicrobial activity against Saksenaea vasiformis by broth microdilution method; outline: as §5
Exophiala jeanselmei = test: Antimicrobial activity against Exophiala jeanselmei by broth microdilution method

C[C@@H](c1ncncc1F)[C@](O)(Cn1cncn1)c1ccc(F)cc1F [VORICONAZOLE]
MIC50 [1]: 0.12 µg/mL (≈ 0.344 µM) | MIC90 [1]: > 8 µg/mL | MIC50 (Diutina rugosa): 0.12 µg/mL (≈ 0.344 µM) | MIC90 (Diutina rugosa): > 8 µg/mL | MIC50 (Torulaspora delbrueckii): 0.12 µg/mL (≈ 0.344 µM) | MIC90 (Torulaspora delbrueckii): > 8 µg/mL | MIC50 (Pichia norvegensis): 0.12 µg/mL (≈ 0.344 µM) | MIC90 (Pichia norvegensis): > 8 µg/mL | MIC50 (Candida metapsilosis): 0.12 µg/mL (≈ 0.344 µM) | MIC90 (Candida metapsilosis): > 8 µg/mL | MIC50 ([Candida] zeylanoides): 0.12 µg/mL (≈ 0.344 µM) | MIC90 ([Candida] zeylanoides): > 8 µg/mL | MIC50 (Saccharomyces cerevisiae): 0.06 µg/mL (≈ 0.172 µM) | MIC90 (Saccharomyces cerevisiae): 0.5 µg/mL (≈ 1.43 µM) | MIC50 (Geotrichum candidum): 0.5 µg/mL (≈ 1.43 µM) | MIC90 (Geotrichum candidum): 1 µg/mL (≈ 2.86 µM) | MIC50 [2]: 0.12 µg/mL (≈ 0.344 µM) | MIC90 [2]: 0.5 µg/mL (≈ 1.43 µM) | MIC50 (Rhodotorula mucilaginosa): 4 µg/mL (≈ 11.5 µM) | MIC90 (Rhodotorula mucilaginosa): > 8 µg/mL | MIC50 (Trichosporon inkin): 0.06 µg/mL (≈ 0.172 µM) | MIC90 (Trichosporon inkin): 0.12 µg/mL (≈ 0.344 µM) | MIC50 (Trichosporon ovoides): 0.5 µg/mL (≈ 1.43 µM) | MIC90 (Trichosporon ovoides): > 8 µg/mL | MIC50 (Trichosporon dermatis): 0.5 µg/mL (≈ 1.43 µM) | MIC90 (Trichosporon dermatis): > 8 µg/mL | MIC50 (Trichosporon jirovecii): 0.5 µg/mL (≈ 1.43 µM) | MIC90 (Trichosporon jirovecii): > 8 µg/mL | MIC50 (Ustilago): 0.5 µg/mL (≈ 1.43 µM) | MIC90 (Ustilago): > 8 µg/mL | MIC50 (Papiliotrema laurentii): 0.5 µg/mL (≈ 1.43 µM) | MIC90 (Papiliotrema laurentii): > 8 µg/mL | MIC50 (Trichosporon domesticum): 0.5 µg/mL (≈ 1.43 µM) | MIC90 (Trichosporon domesticum): > 8 µg/mL | MIC50 (Trichosporon): 0.5 µg/mL (≈ 1.43 µM) | MIC90 (Trichosporon): > 8 µg/mL | MIC50 (Aspergillus fumigatus): 0.5 µg/mL (≈ 1.43 µM) | MIC90 (Aspergillus fumigatus): 1 µg/mL (≈ 2.86 µM) | MIC50 (Aspergillus niger): 1 µg/mL (≈ 2.86 µM) | MIC90 (Aspergillus niger): 2 µg/mL (≈ 5.73 µM) | MIC50 (Aspergillus nidulans): 0.25 µg/mL (≈ 0.716 µM) | MIC90 (Aspergillus nidulans): 1 µg/mL (≈ 2.86 µM) | MIC50 (Aspergillus sydowii): 1 µg/mL (≈ 2.86 µM) | MIC90 (Aspergillus sydowii): 2 µg/mL (≈ 5.73 µM) | MIC50 (Aspergillus versicolor): 1 µg/mL (≈ 2.86 µM) | MIC90 (Aspergillus versicolor): 2 µg/mL (≈ 5.73 µM) | MIC50 (Aspergillus ochraceus): 0.25 µg/mL (≈ 0.716 µM) | MIC90 (Aspergillus ochraceus): > 8 µg/mL | MIC50 (Aspergillus ustus): 0.25 µg/mL (≈ 0.716 µM) | MIC90 (Aspergillus ustus): > 8 µg/mL | MIC50 (Aspergillus sclerotiorum): 0.25 µg/mL (≈ 0.716 µM) | MIC90 (Aspergillus sclerotiorum): > 8 µg/mL | MIC50 (Aspergillus glaucus): 0.25 µg/mL (≈ 0.716 µM) | MIC90 (Aspergillus glaucus): > 8 µg/mL | MIC50 (Penicillium): 2 µg/mL (≈ 5.73 µM) | MIC90 (Penicillium): 8 µg/mL (≈ 22.9 µM) | MIC50 (Fusarium oxysporum): 4 µg/mL (≈ 11.5 µM) | MIC90 (Fusarium oxysporum): > 8 µg/mL | MIC50 (Fusarium verticillioides): 8 µg/mL (≈ 22.9 µM) | MIC90 (Fusarium verticillioides): > 8 µg/mL | MIC50 (Paecilomyces lilacinus): 0.5 µg/mL (≈ 1.43 µM) | MIC90 (Paecilomyces lilacinus): > 8 µg/mL | MIC50 (Acremonium sp.): 4 µg/mL (≈ 11.5 µM) | MIC90 (Acremonium sp.): > 8 µg/mL | MIC50 [3]: 4 µg/mL (≈ 11.5 µM) | MIC90 [3]: > 8 µg/mL | MIC50 (Trichoderma): 4 µg/mL (≈ 11.5 µM) | MIC90 (Trichoderma): > 8 µg/mL | MIC50 (Phialemonium curvatum): 4 µg/mL (≈ 11.5 µM) | MIC90 (Phialemonium curvatum): > 8 µg/mL | MIC50 (Fusarium reticulatum): 4 µg/mL (≈ 11.5 µM) | MIC90 (Fusarium reticulatum): > 8 µg/mL | MIC50 (Alternaria alternata): 4 µg/mL (≈ 11.5 µM) | MIC90 (Alternaria alternata): > 8 µg/mL | MIC50 (Lewia infectoria): 2 µg/mL (≈ 5.73 µM) | MIC90 (Lewia infectoria): > 8 µg/mL | MIC50 (Exophiala dermatitidis): 0.06 µg/mL (≈ 0.172 µM) | MIC90 (Exophiala dermatitidis): > 8 µg/mL | MIC50 (Scytalidium hyalinum): 0.06 µg/mL (≈ 0.172 µM) | MIC90 (Scytalidium hyalinum): > 8 µg/mL | MIC50 [4]: > 8 µg/mL | MIC90 [4]: > 8 µg/mL | MIC50 (Rhizomucor): > 8 µg/mL | MIC90 (Rhizomucor): > 8 µg/mL | MIC50 (Saksenaea vasiformis): > 8 µg/mL | MIC90 (Saksenaea vasiformis): > 8 µg/mL | MIC50 (Exophiala jeanselmei): 0.06 µg/mL (≈ 0.172 µM) | MIC90 (Exophiala jeanselmei): > 8 µg/mL
